Data taken from ChEMBL document CHEMBL4433221, “Novel Sustainable-by-Design HDAC Inhibitors for the Treatment of Alzheimer's Disease” (ACS Med Chem Lett, 2019).
Activity calls are given as the source filed them. No cut-off for these calls is given here.

What was measured:
[1] = biological target: T1, Histone deacetylase 7 (Homo sapiens) (UniProt Q8WUI4); test: Inhibition of human recombinant HDAC7 using fluorogenic trifluoroacetyl lysine as substrate at 10 uM by fluorescence method
T1 sequence (whole entry): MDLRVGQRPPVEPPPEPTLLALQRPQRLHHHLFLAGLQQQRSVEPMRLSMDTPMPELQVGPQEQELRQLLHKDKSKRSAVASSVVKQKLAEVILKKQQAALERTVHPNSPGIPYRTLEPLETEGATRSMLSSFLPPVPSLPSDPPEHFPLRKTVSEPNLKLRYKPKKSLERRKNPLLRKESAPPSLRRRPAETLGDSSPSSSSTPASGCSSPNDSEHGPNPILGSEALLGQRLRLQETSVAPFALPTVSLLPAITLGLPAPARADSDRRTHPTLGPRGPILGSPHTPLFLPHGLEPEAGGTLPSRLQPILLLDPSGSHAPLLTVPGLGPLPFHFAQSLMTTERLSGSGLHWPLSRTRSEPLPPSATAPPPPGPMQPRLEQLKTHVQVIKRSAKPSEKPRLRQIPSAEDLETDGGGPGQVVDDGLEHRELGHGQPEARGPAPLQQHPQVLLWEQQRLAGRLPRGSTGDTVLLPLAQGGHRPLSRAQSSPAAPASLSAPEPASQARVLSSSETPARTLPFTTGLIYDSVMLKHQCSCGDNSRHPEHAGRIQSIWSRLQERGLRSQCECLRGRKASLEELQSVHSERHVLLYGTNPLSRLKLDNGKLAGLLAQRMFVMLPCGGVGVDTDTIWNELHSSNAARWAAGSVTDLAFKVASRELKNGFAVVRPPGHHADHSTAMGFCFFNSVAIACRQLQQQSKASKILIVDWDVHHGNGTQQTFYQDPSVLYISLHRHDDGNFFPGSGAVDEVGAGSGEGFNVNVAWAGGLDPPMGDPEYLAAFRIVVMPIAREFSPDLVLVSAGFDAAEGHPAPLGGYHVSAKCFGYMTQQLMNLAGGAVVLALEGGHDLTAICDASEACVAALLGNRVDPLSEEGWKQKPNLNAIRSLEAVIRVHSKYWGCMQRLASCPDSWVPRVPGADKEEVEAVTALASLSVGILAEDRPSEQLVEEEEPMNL
In short: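 Selectivity profile across HDAC isoforms 1–11 at a single concentration of 10 μM, run in duplicate.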

[2] = Neurotoxicity against rat CGN cells assessed as cell viability at 50 uM incubated for 24 hrs by MTT assay; assay type: toxicity, cell-based; settings: read-out: Activity
In short: (§1)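 Primary rat cerebellar granule neuron cultures were exposed for 24 h to 5, 25 or 50 μM. Viability was measured by MTT and expressed as percentage of untreated controls, as mean ± SE of at least three experiments, each run in triplicate.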

[3] = system: N9; test: Immunomodulatory activity in mouse N9 cells assessed as increase in LPS-induced MRC1 expression at 25 uM incubated for 24 hrs by Western blot analysis; assay type: functional, cell-based
In short: (§2)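 N9 mouse microglial cells stimulated with LPS (100 ng/mL) and treated at 5 and 25 μM. iNOS and MRC1 levels were read by Western blot with GAPDH as loading control. Densitometry is expressed as percentage of LPS-only cells, as mean ± SE of three independent experiments.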

[4] = Neurotoxicity against rat CGN cells assessed as cell viability at 5 uM incubated for 24 hrs by MTT assay; assay type: toxicity, cell-based; settings: read-out: Activity; in short: as §1
[5] = system: N9; test: Immunomodulatory activity in mouse N9 cells assessed as reduction in LPS-induced MRC1 expression at 5 to 25 uM incubated for 24 hrs by Western blot analysis; assay type: functional, cell-based; in short: as §2

Row | inhibition [1] | SMILES | viability at 24 h, 50 µM [2] [%] | Activity [3] | viability at 24 h, 5 µM [4] [%] | Activity [5]
1 | inactive | COC(=O)c1c(CCCCCCCC(=O)NO)cccc1OC | > 80 | Active | – | –
2 | inactive | COc1cccc(CCCCCCCC(=O)NO)c1 | – | – | ≤ 50 | Dose-dependent effect
